Experimental data from paper PMC3312318 (Biochemistry, 2012).
Ends that are not written are not given here. Oregon Green 488 = Oregon Green 488 fluorophore

Tests used:
PICK1 PDZ domain = conditions: in words, ref [39], cited from earlier work
PKCα [1] = test: In vitro phosphorylation by PKCα; type: biochemical; conditions: in words
Outline: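 About 3 μg of purified untagged PICK1 variant was mixed with reaction buffer (Tris pH 7.5, MgCl2, CaCl2), PKC lipid activator, 10 ng PKCα and 2 μCi [γ-32P]ATP, then incubated 30 min at 30 °C. Reactions were stopped on ice with SDS loading buffer and run on SDS-PAGE. 32P and Coomassie bands were quantified, and the phosphorylation/protein density ratio was expressed relative to WT (100%). Mean ± SE, 3–5 experiments.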

PKCα [2] = test: In vitro phosphorylation by PKCα after preincubation with lipid vesicles; type: biochemical; conditions: with vs without vesicles
Outline: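 Purified untagged PICK1 (~3 μg) was preincubated 30 min on ice with 3 μg Folch fraction type I vesicles extruded to 100 nm, or without vesicles. It was then phosphorylated with 10 ng PKCα, PKC lipid activator, Mg2+/Ca2+ Tris reaction buffer (pH 7.5) and 2 μCi [γ-32P]ATP for 30 min at 30 °C. Read-out was 32P band density over Coomassie protein density.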

[3] = molecular target: T1, PICK1 WT (protein interacting with C-kinase 1), rat (rat, UniProt Q9EP80 1-416); test: fluorescence polarisation
T1 sequence (Q9EP80 whole entry): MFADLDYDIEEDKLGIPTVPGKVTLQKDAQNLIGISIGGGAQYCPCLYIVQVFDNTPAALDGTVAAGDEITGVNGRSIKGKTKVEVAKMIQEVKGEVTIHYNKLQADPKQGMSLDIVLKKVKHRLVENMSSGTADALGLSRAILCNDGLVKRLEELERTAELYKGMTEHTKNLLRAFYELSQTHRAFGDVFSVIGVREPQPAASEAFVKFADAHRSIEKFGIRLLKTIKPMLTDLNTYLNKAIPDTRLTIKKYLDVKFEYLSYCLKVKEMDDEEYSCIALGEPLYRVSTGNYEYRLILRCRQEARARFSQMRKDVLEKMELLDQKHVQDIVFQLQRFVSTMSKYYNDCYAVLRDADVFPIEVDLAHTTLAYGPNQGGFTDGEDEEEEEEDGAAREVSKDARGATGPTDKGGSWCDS

PICK1 S77A, rat [4] = molecular target: T2, PICK1 S77A, rat (rat, UniProt Q9EP80 1-416, S77A); test: fluorescence polarisation
T2 sequence (Q9EP80 whole entry S77A): as the sequence (Q9EP80 whole entry) above, with S77A counted along it

[5] = molecular target: T3, PICK1 S77D, rat (phosphomimic) (rat, UniProt Q9EP80 1-416, S77D); test: fluorescence polarisation
T3 sequence (Q9EP80 whole entry S77D): as the sequence (Q9EP80 whole entry) above, with S77D counted along it

[6] = molecular target: T1, PICK1 WT (protein interacting with …); test: fluorescence polarisation; remark: listed apart in the source
PICK1 S77A, rat [7] = molecular target: T2, PICK1 S77A, rat; test: fluorescence polarisation; remark: listed apart in the source
[8] = molecular target: T3, PICK1 S77D, rat (phosphomimic); test: fluorescence polarisation; remark: listed apart in the source

Ki [3] | Ki (PICK1 S77A, rat [4]) | Ki [5] | Molecule | further results
49 µM | 28 µM | 29 µM | NPQFVHPILQSAV [PKCα C13 (13 C-terminal residues of human protein kinase Cα)] | 
7.6 µM | 9.8 µM | 8.8 µM | EGYNVYGIESVKI [GluA2 C13 (13 C-terminal residues of human GluA2)] | 

The remaining lines, values behind:

Molecule | Ki [3] | Ki (PICK1 S77A, rat [4]) | Ki [5] | further results
EVRQFTLRHWLKD [DAT C13 V to D] |  |  |  | interaction with the PICK1 PDZ domain (PICK1 PDZ domain; last residue changed to aspartate): disrupts the interaction with the PICK1 PDZ domain
OrG DAT C13: DAT C13 with an additional N-terminal cysteine residue coupled to the fluorophore Oregon Green 488 (C(Oregon Green 488)EVRQFTLRHWLKV) |  |  |  | affinity for the PICK1 PDZ domain (PICK1 PDZ domain): highest affinity reported for the PICK1 PDZ domain
PICK1 A87L: PICK1 mutant (A87L) that cannot accommodate a peptide in the PDZ binding pocket |  |  |  | PKCα phosphorylation compared with PICK1 WT (PKCα [1]; n=3-5): phosphorylated to the same level as WT
PICK1 WT: purified rat PICK1, cleaved from GST with thrombin |  |  |  | PKCα in vitro phosphorylation (PKCα [1]; SDS-PAGE, 32P autoradiography, n=3): PICK1 is a substrate for PKCα; fold increase in phosphorylation on addition of lipid vesicles (PKCα [2]): approximately 10 fold
EVRQFTLRHWLKV [DAT C13 (13 C-terminal residues of the human dopamine transporter)] | 1.05 µM | 1.5 µM | 1.1 µM | 
C(Oregon Green 488)EVRQFTLRHWLKV [OrG DAT C13 (DAT C13 with an additional N-terminal cysteine coupled to Oregon Green 488)] |  |  |  | binding result [6]: binds; binding result (PICK1 S77A, rat [7]): binds; binding result [8]: binds
